From PMC6438620 (Bioorganic & medicinal chemistry letters, 2018)

Tests used:
D4 dopamine receptor = target: T1, D4 dopamine receptor (Homo sapiens, UniProt P21917); assay: PDSP primary binding and radioligand binding
T1 sequence (P21917 1-419): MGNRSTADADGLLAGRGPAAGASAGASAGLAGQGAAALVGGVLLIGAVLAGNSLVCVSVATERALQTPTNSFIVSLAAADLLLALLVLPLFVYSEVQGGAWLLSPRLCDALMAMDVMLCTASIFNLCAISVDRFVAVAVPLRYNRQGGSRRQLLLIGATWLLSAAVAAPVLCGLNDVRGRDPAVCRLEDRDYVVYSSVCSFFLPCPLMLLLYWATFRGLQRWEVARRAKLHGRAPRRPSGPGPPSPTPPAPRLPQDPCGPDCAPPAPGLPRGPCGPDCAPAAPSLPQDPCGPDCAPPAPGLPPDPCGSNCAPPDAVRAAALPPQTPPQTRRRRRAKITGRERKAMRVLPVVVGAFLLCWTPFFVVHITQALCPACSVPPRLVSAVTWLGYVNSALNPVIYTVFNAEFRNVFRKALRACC

Toxicity in mice = conditions: mouse, in vivo
Summary of the method: (§1)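 Female C57BL6 mice were dosed with test compound at 5 mg/kg i.p. once daily for seven consecutive days and sacrificed 24 h after the last injection. Blood clinical chemistry covered electrolytes, minerals, total protein, albumin, globulin, A/G ratio, BUN, ALT, AST, GLDH, ALP, bilirubin, amylase and creatine kinase.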

[1] = Tissue distribution by LC-MS/MS after 7-day i.p. treatment; conditions: 5 mg/kg i.p. daily for 7 days, 24 h after last injection
[2] = test system: LLC luc and MDA MB-231 cell lines; assay: MTT colorimetric cytotoxicity assay, values given over both cell lines; conditions: for Cytotoxic activity compared with penfluridol: MTT, LLC luc and MDA MB-231
[3] = Clinical chemistry analysis of blood samples; assay type: in vivo, C57BL6 mice; conditions: 5 mg/kg, daily i.p. dosing for 7 days, n = 5
Summary of the method: as §1

serotonin receptors = assay: PDSP binding at serotonin receptor subtypes
[4] = target: H2 (histamine receptor 2) (Homo sapiens, UniProt P25021); assay: PDSP primary binding and radioligand binding
[5] = target: H1 (histamine receptor 1) (Homo sapiens, UniProt P35367); assay: PDSP primary binding and radioligand binding
Sequence of H1 (histamine receptor 1) (P35367 whole entry): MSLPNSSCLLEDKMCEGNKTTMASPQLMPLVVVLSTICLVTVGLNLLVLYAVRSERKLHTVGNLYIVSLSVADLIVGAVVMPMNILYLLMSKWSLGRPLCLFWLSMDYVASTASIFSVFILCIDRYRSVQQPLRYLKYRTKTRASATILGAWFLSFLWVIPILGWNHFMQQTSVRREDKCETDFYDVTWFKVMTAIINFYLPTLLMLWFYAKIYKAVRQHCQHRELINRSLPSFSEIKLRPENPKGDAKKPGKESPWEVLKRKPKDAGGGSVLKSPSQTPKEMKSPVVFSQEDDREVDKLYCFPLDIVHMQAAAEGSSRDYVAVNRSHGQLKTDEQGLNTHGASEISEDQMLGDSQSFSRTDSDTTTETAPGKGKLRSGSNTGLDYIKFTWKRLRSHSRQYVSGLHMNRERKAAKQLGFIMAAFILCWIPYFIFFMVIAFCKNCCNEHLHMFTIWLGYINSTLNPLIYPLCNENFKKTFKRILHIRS

Sequence of H2 (histamine receptor 2) (P25021 whole entry): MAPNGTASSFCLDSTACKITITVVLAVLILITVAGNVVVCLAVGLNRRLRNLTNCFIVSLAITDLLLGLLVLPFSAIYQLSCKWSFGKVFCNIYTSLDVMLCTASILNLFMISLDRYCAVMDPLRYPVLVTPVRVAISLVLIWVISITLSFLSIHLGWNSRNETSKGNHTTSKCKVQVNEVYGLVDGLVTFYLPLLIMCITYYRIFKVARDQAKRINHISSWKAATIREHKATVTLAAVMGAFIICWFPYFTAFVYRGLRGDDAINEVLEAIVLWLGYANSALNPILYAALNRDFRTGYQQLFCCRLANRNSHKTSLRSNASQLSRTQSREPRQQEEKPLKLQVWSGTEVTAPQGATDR

Row | SMILES | Toxicity in mice (Toxicity in mice) | Distribution pattern: accumulation of the drug [1] | Cytotoxic activity compared with penfluridol [2] | Alkaline phosphatase (ALP) levels [3] | Blood urea nitrogen (BUN) levels [3] | Glutamate dehydrogenase (GLDH) [3] | Inhibition at some serotonin receptors (serotonin receptors; primary binding) | other results
1 | OC1(c2ccc(Cl)c(C(F)(F)F)c2)CCN(CCCCC(c2ccc(F)cc2)c2ccc(F)cc2)CC1 [8a] | no toxicity in mice | predominantly in the adipose tissue and lungs | – | – | – | – | – | Ki (D4 dopamine receptor): 25 nM; Level of the drug in the brain relative to penfluridol [1]: higher level of the drug in the brain relative to penfluridol
2 | OC1(c2ccc(Cl)c(C(F)(F)F)c2)CCN(CCCCCc2ccc(F)cc2)CC1 [compound 13] | – | – | reduced activity | – | – | – | – | –
3 | OC1(c2ccc(Cl)c(C(F)(F)F)c2)CCN(CCCC(c2ccc(F)cc2)c2ccc(F)cc2)CC1 [penfluridol, reference compound] | – | predominantly in the adipose tissue and lungs | – | decreased ALP levels | decreased BUN levels | increased GLDH | 95–100% | IC50 ([2]; Homo sapiens, MDA-MB-231, read-out: IC50 (cytotoxicity, MTT)): 4300 to 5100 nM
4 | OC1(c2ccc(Cl)c(C(F)(F)F)c2)CCN(CCCCN(c2ccc(F)cc2)c2ccc(F)cc2)CC1 [11b] | – | – | – | – | – | – | 50–80% | Activity at H2 receptor [4]: abolished activity; Activity at H1 receptor [5]: abolished activity; Change of Ki values compared to penfluridol (serotonin receptors; other serotonin receptor subtypes): 3–16 fold; Inhibition levels at other serotonin receptor subtypes (serotonin receptors; primary binding, other serotonin receptor subtypes): > 90%
5 | OC1(c2ccc(Cl)c(C(F)(F)F)c2)CCN(CCCC(c2ccccc2)c2ccccc2)CC1 [8b] | – | – | reduced activity | – | – | – | – | –
6 | COc1ccc(N(CCCCN2CCC(O)(c3ccc(Cl)c(C(F)(F)F)c3)CC2)c2ccc(OC)cc2)cc1 [8c] | no toxicity in mice | – | – | None of these changes was observed | None of these changes was observed | None of these changes was observed | – | Concentration of the drug in all tested samples (plasma, brain, lungs, adipose tissue) [1]: lower concentration of the drug in all tested samples
